Assay results pooled from the literature.
Compare with care: the assays were run in different laboratories. In brackets after ≈: the same amount, converted by molar mass.

SMILES	target or system	assay	system	setting	measurement	result
O=c1[nH]c(=O)n([C@H]2C[C@H](O)[C@@H](CO)O2)cc1/C=C/Br	Cowpox virus	microbial growth	–	–	MIC50	50 µM (≈ 16.7 µg/mL)
COC(=O)c1cc(-c2cccc(NC(=O)Nc3cc(Cl)ccc3Cl)c2)on1	Mycolicibacterium fortuitum	microbial growth, broth dilution	ATCC6841	48 h	MIC	> 64 µg/mL
N#Cc1ccc(NC(=S)NN=Cc2ccc(N(CCCl)CCCl)cc2)cc1	CCRF-CEM	cell growth or viability	–	72 h	IC50	0.7 µg/mL
Cc1ccc(-c2nc3ccc(C)cn3c2CC(=O)N(C)C)cc1	Mycobacterium marinum	microbial growth	–	5 days	MIC	> 50 µM
NCC(=O)Nc1ccc(-n2nc(C(F)(F)F)cc2-c2ccc3c(ccc4ccccc43)c2)cc1	Human immunodeficiency virus 1	viral replication, inhibitor	human PBMC	clinical isolate	IC90	2.25 µM
N.N.[Cl][Pt][Cl]	PK-59	cell growth or viability, MTT	–	24 h	IC50	2.66 µM
COC(=O)c1cc(-c2cccc(NC(=O)NCc3ccccc3)c2)on1	Mycolicibacterium fortuitum	microbial growth, broth dilution	ATCC6841	48 h	MIC	> 64 µg/mL
N.N.[Cl][Pt][Cl]	184B5	cell growth or viability	–	–	IC50	5.73 µM
COC(=O)c1cc(-c2cccc(NC(=O)Nc3ccccc3)c2)on1	Mycolicibacterium fortuitum	microbial growth, broth dilution	ATCC6841	48 h	MIC	> 64 µg/mL
N#Cc1ccc(NC(=S)NN=Cc2ccccc2)cc1	CCRF-CEM	cell growth or viability	–	72 h	IC50	83 µg/mL
COC(=O)c1cc(-c2cccc(NC(=S)Nc3ccc([N+](=O)[O-])cc3)c2)on1	Mycolicibacterium fortuitum	microbial growth, broth dilution	ATCC6841	48 h	MIC	> 64 µg/mL
CCOC(=O)c1c(CSc2ccccc2)n(C)c2cc(Br)c(O)c(CN(C)C)c12	Cowpox virus	microbial growth	–	–	MIC50	> 37 µM
COc1cc(C(=O)c2cc3c(-c4ccccc4)c(O)ccc3o2)cc(OC)c1OC	CCRF-CEM	cell growth or viability	–	72 h	IC50	> 50 µM
CO[C@H]1/C=C/O[C@@]2(C)Oc3c(C)c(O)c4c(O)c(c(/C=N/N5CCN(C)CC5)c(O)c4c3C2=O)NC(=O)/C(C)=C\C=C\[C@H](C)[C@H](O)[C@@H](C)[C@@H](O)[C@@H](C)[C@H](OC(C)=O)[C@@H]1C	Mycolicibacterium fortuitum	microbial growth	ATCC6841	–	MIC	3.1 to 6.2 µg/mL
CC(C(=O)N1CCCCC1)c1cccc(C(OC(=O)N2CCCCC2)c2ccccc2)c1 (stereo not drawn)	CCRF-CEM	cell growth or viability	–	72 h	IC50	13 µM
COC(=O)c1cc(-c2cccc(NC(=O)Nc3ccc(C(F)(F)F)cc3)c2)on1	Mycolicibacterium fortuitum	microbial growth, broth dilution	ATCC6841	48 h	MIC	> 64 µg/mL
Nc1nc(O)c2ncn(COC(CO)CO)c2n1	Cowpox virus	microbial growth	–	–	MIC50	> 100 µM
CC(C(=O)n1nnc2ccccc21)c1cccc(C(OC(=O)n2nnc3ccccc32)c2ccccc2)c1 (stereo not drawn)	CCRF-CEM	cell growth or viability	–	72 h	IC50	67 µM
